# Data reported in ChEMBL document CHEMBL1136746 (2003).
# Several values for one entry are separate records, joined by “and”; a condition that tells them apart may be missing. Identical values can stand only once. Activity calls are given as the source filed them. The rule behind the calls is not given here.
# Experiments:
# [1] = test system: Caco-2; assay: Apparent Permeability through Caco-2 cell monolayers (n = 4); format: functional, cell-based; details: Homo sapiens
# In short: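 Caco-2 cells seeded on polycarbonate inserts (0.45 µm pore, 6.5 mm) and grown 21 days to differentiate; TEER >400 Ω/cm² before and after. ³H-acetylated peptide or [¹⁴C]mannitol (200 µM) added apically in HBSS/25 mM HEPES pH 7.4, 37 °C, shaken 400 rpm. Receiver chamber swapped at 30, 90, 150 min; scintillation counting. Papp averaged over four replicates.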
# [2] = species on record: Rattus norvegicus; assay: Reduction in the amplitude of the nACh-activated current in rat parasympathetic ganglia at a concentration of 22 nM to that of control response (n =2); format: functional; set-up: scale not given: the % may be the effect or the level left
# [3] = species on record: Rattus norvegicus; assay: Reduction in the nACh-activated current in rat parasympathetic ganglia at a concentration of 4.5 nM to that of control response (n =3); format: functional; set-up: scale not given: the % may be the effect or the level left
# [4] = species on record: Rattus norvegicus; assay: Percent Hemolysis observed in rat red blood cells when Treated with 1 mM concentration; format: functional
# [5] = species on record: Rattus norvegicus; assay: Percent Hemolysis observed in rat red blood cells when Treated with 2 mM concentration; format: functional
# [6] = species on record: Rattus norvegicus; assay: Percent Hemolysis observed in rat red blood cells when Treated with 5 mM concentration; format: functional
# [7] = species on record: Rattus norvegicus; assay: Reduction in the amplitude of the nACh-activated current in rat parasympathetic ganglia; format: functional, organism-based
# [8] = species on record: Rattus norvegicus; assay: Reduction in the amplitude of the nACh-activated current in rat parasympathetic ganglia at a concentration of 22 nM to that of control response (n =4); format: functional; set-up: scale not given: the % may be the effect or the level left
# [9] = species on record: Rattus norvegicus; assay: Reduction in the amplitude of the nACh-activated current in rat parasympathetic ganglia at a concentration of 222 nM to that of control response (n =3); format: functional; set-up: scale not given: the % may be the effect or the level left
# [10] = species on record: Rattus norvegicus; assay: Reduction in the amplitude of the nACh-activated current in rat parasympathetic ganglia at 10 uM (n = 3); No effect; format: functional, organism-based
# In short: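 Perforated-patch whole-cell recording with 240 µg/mL amphotericin B in the pipette (K₂SO₄/KCl/MgSO₄/HEPES, pH 7.2). Bath: NaCl/KCl/CaCl₂/MgCl₂/glucose/HEPES. ACh 500 µM plus atropine 100 nM applied 2 s by piezo. Peptide is present in pipette and perfusate. Current is expressed as % of control, mean ± SEM.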
smiles,measurement,setting,value
CC(C)C[C@@H]1NC(=O)[C@H](CC(N)=O)NC(=O)[C@H](CO)NC(=O)[C@H](Cc2c[nH]cn2)NC(=O)[C@H](CCC(=O)O)NC(=O)[C@H](CC(C)C)NC(=O)[C@H](Cc2c[nH]cn2)NC(=O)[C@@H]2CSSC[C@H](NC(=O)CN)C(=O)N[C@@H](CSSC[C@@H](C(=O)O)NC1=O)C(=O)N[C@@H](CO)C(=O)N[C@@H](CC(N)=O)C(=O)N1CCC[C@H]1C(=O)N[C@@H](C(C)C)C(=O)N2,Papp,[1],20.5 10e-6 cm s-1
same,Control,[2],57% and 41%
same,Control,[3],90%
same,Hemolysis,[4],0.53%
same,Hemolysis,[5],0.83%
same,Hemolysis,[6],1.35%
same,IC50,[7],10 nM
CCCCCCCCCCC(NCC(=O)N[C@H]1CSSC[C@@H]2NC(=O)[C@H](C(C)C)NC(=O)[C@@H]3CCCN3C(=O)[C@H](CC(N)=O)NC(=O)[C@H](CO)NC(=O)[C@H](CSSC[C@@H](C(=O)O)NC(=O)[C@H](CC(C)C)NC(=O)[C@H](CC(N)=O)NC(=O)[C@H](CO)NC(=O)[C@H](Cc3c[nH]cn3)NC(=O)[C@H](CCC(=O)O)NC(=O)[C@H](CC(C)C)NC(=O)[C@H](Cc3c[nH]cn3)NC2=O)NC1=O)C(=O)O (stereo partly specified),Papp,[1],4.97 10e-6 cm s-1
same,Control,[8],57%
same,Control,[9],47%
same,Control,[3],92%
same,Hemolysis,[4],1.04%
same,Hemolysis,[5],0.45%
same,Hemolysis,[6],0.83%
same,IC50,[7],12.8 nM
CCCCCCCCCCC1C(=O)[C@H](CC(N)=O)NC(=O)[C@H](CO)NC(=O)[C@@H]2CSSC[C@@H](C(=O)O)NC(=O)[C@H](CC(C)C)NC(=O)[C@H](CC(N)=O)NC(=O)[C@H](CO)NC(=O)[C@H](Cc3c[nH]cn3)NC(=O)[C@H](CCC(=O)O)NC(=O)[C@H](CC(C)C)NC(=O)[C@H](Cc3c[nH]cn3)NC(=O)[C@H](CSSC[C@H](NC(=O)CN)C(=O)N2)NC(=O)[C@H](C(C)C)NC(=O)[C@@H]2CCCN12 (stereo partly specified),Reduction,[10],inactive
